Rows were chosen to be rich in hits. Some 4.1% of all compounds tested hit in one or more screens of this group.
KCNQ1 pot: potentiates or activates the human KCNQ1 potassium channel; P51787; CHO-K1 KCNQ1, thallium flux FluxOR fluorescence; active compounds read high; B-score at 10 µM; 0.35% of 310,000 active; AID 2648;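 active = fluorescence ratio B-score, a plate-corrected score, at least three library SD, with initial intensity B-score within 5 SD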
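Assay system: CHO-K1 cells stably expressing KCNQ1. Medium: assay buffer for compound exposure, DMSO matched across wells. Timing: 37 °C overnight plating, 90-min dark dye load, 20-min compound pretreatment. Signal: kinetic FluxOR fluorescence, 10 s baseline plus 110 s post-stimulus.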
hERG protect: compounds protecting human hERG from proarrhythmic drug block | CHO-hERG, FluxOR thallium flux, dofetilide IC70 present | activation (rescue from dofetilide block), less the hit threshold, % at 10 µM | 0.51% of 310,000 active | AID 1511 | Q12809;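 active = activation above the mean of controls blocked by dofetilide plus 5 SD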;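 also: thallium influx through hERG after potassium depolarization seen as dye fluorescence rise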
KCC2 mod: modulators of human KCC2 chloride dependent transport; Q9H2X9; 2.2% of 190,000 active; KCC2 cells, thallium flux FluoZin-2 fluorescence; B-score of Tl+ flux slope (higher = more flux/activation; lower = inhibition) at 10 µM;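 active = thallium flux slope and its plate-corrected score both differing from the plate sample mean at a set confidence after two filtering rounds, in either direction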;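 also: slope of fluorescence scaled to starting intensity during 10 to 20 s after thallium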
KCNK3 block: human KCNK3 channel inhibition, primary screen; CHO-KCNK3 thallium flux, FluxOR fluorescence; active compounds read low; B-score at 10 µM; 0.84% of 340,000 active;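 active = B-score under library mean minus 4 SD, starting fluorescence ratio at most library mean plus 5 SD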;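 also: more negative B-score means stronger inhibition of thallium flux through KCNK3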
KCNQ1 inh: human KCNQ1 channel inhibition; P51787; CHO-K1 KCNQ1, FluxOR thallium flux fluorescence; active compounds read high; B-score at 10 µM; 1.3% of 310,000 active;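 active = compounds whose thallium flux B-score, printed positive for inhibition, exceeds three library SD while starting fluorescence stays within three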;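 also: channel opened by potassium depolarization with thallium stimulus after 20 min compound exposure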
KCNK9 block: human KCNK9 channel inhibition | Q9NPC2 | HEK293 KCNK9, FluxOR thallium flux fluorescence; active compounds read low | B-score at 10 µM | 1.2% of 310,000 active | AID 488922;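 active = ratio B-score over 3 SD below the library mean, with starting fluorescence within 5 SD of its mean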;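 also: negative B-score means less thallium flux so channel inhibition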
KCC2 secondary: confirmation of human KCC2 transport modulators | HEK293-KCC2, thallium flux, FluoZin2 fluorescence; active compounds read high | normalised thallium flux (F/F0 slope) at 10 µM | shares compounds with KCC2 mod | 15% of 3,700 active | AID 1713;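 active = thallium flux slope above the same plate's solvent-only control mean plus 3 SD; inconclusive = the two replicate wells disagree; inactive = no significant difference from solvent-only control wells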
KCC2 bumet counter: thallium flux persisting under bumetanide in KCC2 cells, counter-screen secondary assay. AID 1714. shares compounds with KCC2 mod. 49% of 3,700 active. normalized thallium flux at 10 µM. HEK293-KCC2 + bumetanide/ouabain, thallium flux FluoZin2; active compounds read high;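 active = thallium entry rate above the same plate's blocked-transporter control wells by more than 3 SD; inconclusive = the two repeat wells disagree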;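 also: raw slope of fluorescence over initial fluorescence between 10 and 20 s after thallium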
KCC2 sec2: confirmation of human KCC2 transport modulators; shares compounds with KCC2 mod; normalized thallium flux at 10 µM; 23% of 3,700 active; HEK293-KCC2, thallium flux FluoZin2 fluorescence; actives lie on both sides; F/F0 rise rate, 10–20 s post-thallium;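 active = thallium flux slope more than 3 SD above or below the plate's solvent-only control mean, mostly below; inconclusive = the two repeat wells disagreed; inactive = no significant shift from solvent-only controls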;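 also: raw slope with 0.1% DMSO as baseline and bumetanide as block control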
HEK293 Tl flux: acts in parental HEK cells, KCC2 counter-screen; HEK293 parental cells, thallium flux FluoZin2, ouabain; baseline-ratio fluorescence slope, 10–20 s after thallium; AID 1716; thallium flux rate (normalised fluorescence) at 10 µM; shares compounds with KCC2 mod; 46% of 3,700 active;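 active = thallium flux rate significantly above the same plate's solvent-only control wells, beyond their mean plus 3 SD; inconclusive = the two replicate wells gave conflicting results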
KCC2 ouabain: KCC2 (human) modulation, ouabain retest; shares compounds with KCC2 mod; HEK293-KCC2, thallium flux FluoZin2 fluorescence; bidirectional: low = inhibitor, high = activator; raw Tl+ flux slope (below DMSO = inhibition, above = activation) at 10 µM; 48% of 3,700 active;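 active = thallium flux slope beyond 3 SD from same-plate DMSO control mean in most replicates, usually higher, sometimes lower; inconclusive = repeat tests gave conflicting results; inactive = no significant difference from controls in most replicates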;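 also: slope of initial-normalized fluorescence between seconds 10 and 20 after thallium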
HEK293 Tl flux2: acts in parental HEK cells, second KCC2 counter-screen. shares compounds with KCC2 mod. AID 1718. HEK293 parental, thallium flux FluoZin-2 fluorescence slope. 33% of 3,700 active. thallium flux slope at 10 µM;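 active = thallium flux slope above the same plate's solvent-control mean plus 3 SD in both duplicate wells; inconclusive = duplicate wells that disagreed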;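 also: run without ouabain in cells lacking the KCC2 cotransporter; slope of fluorescence scaled to its starting value between 10 and 20 s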
Starred values were filed as active, the others as inactive; i = inactive; ? = inconclusive; . = no result shown.

SMILES	KCNQ1 pot	hERG protect	KCC2 mod	KCNK3 block	KCNQ1 inh	KCNK9 block	KCC2 secondary	KCC2 bumet counter	KCC2 sec2	HEK293 Tl flux	KCC2 ouabain	HEK293 Tl flux2
O=C(NCc1ccc(F)cc1)C(=O)Nc1nc(C23CC4CC(CC(C4)C2)C3)cs1	i	4.9*	8.93*	i	i	i	0.00539	0.0377*	0.0331	0.0213*	0.0344*	0.0177*
N/C(=N\OC(=O)c1ccccc1Br)c1ccc([N+](=O)[O-])cc1	i	-3.8	.	i	i	i	.	.	.	.	.	.
Cn1c(=O)c2c(SCC(=O)N3CCCc4ccccc43)nc(CC(C)(C)C)nc2n(C)c1=O	i	-4.3	.	i	i	i	.	.	.	.	.	.
COc1ccccc1NC(=O)c1oc2ccc(C)cc2c1C	i	-11.1	-4.74*	i	i	i	0.00594	0.00528	0.0312	0.0081	0.0193	0.0119
COc1ccc(-c2ccc(SCC(=O)N3CC(=O)Nc4ccccc43)nn2)cc1	i	-2.5	.	i	i	i	.	.	.	.	.	.
CC1CCCC/C1=N\NC(=S)Nc1ccccc1 (stereo not drawn)	i	-5.9	9.47*	i	i	i	0.0132*	0.0525*	0.0352	0.0188*	0.0478*	0.013*
Cc1ccsc1C(=O)Nc1nnc(-c2ccco2)o1	i	-11.6	.	i	i	i	0.0135*	0.0257*	0.0323	0.0147*	0.0303*	0.0107*
CC(C)Cn1c(N)c(C(=O)COC(=O)c2cc(F)cc(F)c2)c(=O)n(C)c1=O	i	-20.4	-0.297	i	i	i	.	.	.	.	.	.
O=c1c2ccccc2nc(-c2ccc(Cl)c(Cl)c2)n1O	37*	21.0*	34.8*	i	i	i	0.0181*	0.114*	?	0.0625*	0.0829*	0.0228*
O=S(=O)(O)c1cc(OS(=O)(=O)c2ccccc2)cc2ccccc12	i	0.9	.	i	i	i	.	.	.	.	.	.
COC(=O)c1nnn(-c2ccc(Cl)c(Cl)c2)c1C(=O)OC	i	-13.3	-1.95	i	i	i	.	.	.	.	.	.
CC(=O)c1cccc(NC(=O)Nc2ccc(C(=O)N3CCOCC3)cc2)c1	i	-14.4	-3.1*	i	i	i	0.00892	0.00655	0.0339	0.00773	0.0209	0.0107
COc1ccc(C(=O)NNC(=O)C23CC4CC(CC(C4)C2)C3)c(OC)c1	i	-7.2	.	i	i	i	.	.	.	.	.	.
CC(=O)C1=C(C)NC(SCC(=O)c2ccc(F)cc2)=C(C#N)C1CC(C)C (stereo not drawn)	i	-7.6	-1.92	i	i	i	.	.	.	.	.	.
CCOc1cc2[nH]c(=O)n(CCCCCC(=O)NCc3ccco3)c(=O)c2cc1OCC	i	-3.4	-0.22	i	i	i	.	.	.	.	.	.
Cc1ccccc1OCC(=O)NNC(=O)CCN1C(=O)c2ccccc2C1=O	i	-6.2	-3.93*	i	i	i	0.00683	0.00559	0.0234*	0.00775	?	0.0111
Cc1ccc2c(c1)N(C(=O)CCC(=O)NCc1ccccc1)CC(C)O2 (stereo not drawn)	i	-4.1	.	i	i	i	.	.	.	.	.	.
Cc1ccc(CN2CCS(=O)(=O)CC2)cc1	i	-4.8	0.0527	i	i	i	.	.	.	.	.	.
CC1(C)CC(=O)C2=C(C1)c1c(ccc3ccccc13)NC2c1cc([N+](=O)[O-])cc([N+](=O)[O-])c1O (stereo not drawn)	i	-12.4	-4.47*	i	i	i	0.00528	0.00502	0.0269*	?	0.0157*	0.0102
O=C(CNC(=O)c1ccc(-c2ccccc2)cc1)Nc1ccc(S(=O)(=O)Nc2ncccn2)cc1	i	-7.0	.	i	i	i	.	.	.	.	.	.
O=C(CO/N=C/c1c(Cl)cccc1Cl)NNC(=O)c1ccc(Cl)cc1	i	-5.8	6.66*	i	i	i	0.0097	0.0125*	0.0337	?	0.0209	0.0117
COc1ccccc1C(=O)Nc1cccc(SC)c1	i	-16.9	-0.171	i	i	i	.	.	.	.	.	.
CC(C)(C)C1CCc2onc(C(=O)Nc3cccnc3)c2C1 (stereo not drawn)	i	-14.5	6.46*	i	i	i	0.00677	0.00454	0.0297	0.00806	0.0191	0.0106
CC1=NN(c2nc3ccccc3s2)C(O)(C(F)(F)F)C1 (stereo not drawn)	i	-9.4	5.83*	i	i	i	0.00846	0.011*	0.0297	0.0119*	?	0.0127*
COC(=O)c1ccc(NC(=O)COc2ccc([N+](=O)[O-])cc2)cc1	i	-9.4	0.0663	i	i	i	.	.	.	.	.	.
SMILES	KCNQ1 pot	hERG protect	KCC2 mod	KCNK3 block	KCNQ1 inh	KCNK9 block	KCC2 secondary	KCC2 bumet counter	KCC2 sec2	HEK293 Tl flux	KCC2 ouabain	HEK293 Tl flux2
Cc1ccc(C)c(NC(=S)N/N=C2\CCc3ccccc32)c1	i	-7.7	23.6*	i	i	i	0.0139*	0.0748*	0.0341	0.0711*	0.0431*	0.0176*
COc1ccc(O)c(C=NCC(C)N=Cc2cc(OC)ccc2O)c1 (stereo not drawn)	i	-2.8	-0.581	i	i	i	.	.	.	.	.	.
C/C(=C\C(=O)c1ccc(Cl)s1)N(C)C	i	-1.3	3.78*	i	i	i	0.0109	0.0143*	0.0364	?	?	0.0107
CCSc1ncnc2sc(C)c(C)c12	i	-4.5	-0.762	i	i	i	.	.	.	.	.	.
CSc1ncccc1C(=O)N(C)CC(=O)Nc1ccc(Cl)c(C(F)(F)F)c1	i	-7.1	.	i	i	i	.	.	.	.	.	.
O=S(=O)(Nc1nc2ccccc2nc1N1CCN(c2ccccn2)CC1)c1ccc(Cl)cc1	.	.	-3.1*	i	.	.	0.00475	0.00482	0.0239*	0.00689	?	0.0103
CCCCCNC(=O)c1ccc2c(=O)n(CC3CCCO3)c(=O)[nH]c2c1 (stereo not drawn)	i	-9.9	.	i	i	i	.	.	.	.	.	.
S=C(Nc1cc(Cl)ccc1Oc1ccccc1)N1CCN(c2ccccn2)CC1	i	-8.4	.	i	i	i	.	.	.	.	.	.

Screening data from PubChem BioAssay.
